# Assay results from different studies.
# Each line is one published result; the experiments were not run side by side.
# Observed: DPPH scavenging
SMILES,technique,IC50
COc1ccc(-c2nc3ccccc3[nH]2)cc1OCc1ccccc1,absorbance,1480 nM
CCCCCCCCOc1ccc(NC(=O)Cc2c[nH]c3ccccc23)cc1,,2450 nM
Cc1cc2nc(-c3ccccc3OCc3ccccc3)[nH]c2cc1C,absorbance,1800 nM
O=C(O)c1cc(O)c(O)c(O)c1,absorbance,36700 nM
COc1ccc(-c2nc3cc([N+](=O)[O-])ccc3[nH]2)cc1OCc1ccccc1,absorbance,2570 nM
O=c1oc2c(O)c(O)cc3c(=O)oc4c(O)c(O)cc1c4c23,absorbance,67800 nM
COc1cc(NC(=O)Cc2c[nH]c3ccccc23)ccc1C,,1530 nM
Cc1c(C)c2c(c(C)c1O)CCC(C)(C(=O)O)O2 (stereo not shown),absorbance,7.06 µg/mL
Cc1ccc(NC(=O)Cc2c[nH]c3ccccc23)c(C)c1,,2670 nM
COc1cc(C(CC(=O)c2ccc(Cl)cc2)NCCc2ccc(O)c(O)c2)ccc1O (stereo not shown),,15.3 µg/mL
CCCCOc1ccc(NC(=O)Cc2c[nH]c3ccccc23)cc1,,2420 nM
COc1cc(C(CC(N)=O)NCCc2ccc(O)c(O)c2)ccc1O (stereo not shown),,80.2 µg/mL
O=C(Cc1c[nH]c2ccccc12)Nc1ccc(Br)cc1,,1030 nM
COC(=O)c1cc(O)c(O)c(O)c1,absorbance,35000 nM
Cc1cc(C(C)(C)C)c(O)c(C(C)(C)C)c1,,25.2 µg/mL
O=C(Cc1c[nH]c2ccccc12)Nc1ccccc1,,2360 nM
O=C1O[C@H]([C@@H](O)CO)C(O)=C1O,absorbance,141000 nM
Cc1ccc(Cl)cc1NC(=O)Cc1c[nH]c2ccccc12,,1620 nM
O=C1O[C@H]([C@@H](O)CO)C(O)=C1O,,4960 nM
Cc1cc(C(C)(C)C)c(O)c(C(C)(C)C)c1,absorbance,25.9 µg/mL
COc1ccc(-c2nc3cc(Cl)ccc3[nH]2)cc1OCc1ccccc1,absorbance,2760 nM
COc1cc(C=Cc2cc(-c3ccc(N(C)C)cc3)nc(O)n2)ccc1O,,32.5 µg/mL
